Source: ChEMBL document CHEMBL5252514, “Conopeptide-Derived κ-Opioid Agonists (Conorphins): Potent, Selective, and Metabolic Stable Dynorphin A Mimetics with Antinociceptive Properties” (J Med Chem, 2016)
Where a SMILES comes first, the peptide text is derived from it.

Molecular target: Kappa-type opioid receptor (Homo sapiens, UniProt P41145)
Experiment: Displacement of [3H]U69593 from human kappa opioid receptor expressed in CHO-K1 cells incubated for 1 hr by 1450 microbeta scintillation counter analysis
Format: cell-based
In short: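 Membranes from transiently KOR-transfected CHO-K1 cells (~2 µg/well) used in SPA with 3H-U69,593 (1 nM). Competitor ranged 1 pM–10 µM in 50 mM Tris-HCl pH 7.4, 5 mM MgCl2, 0.1% BSA. Incubated 1 h at room temperature with shaking. Nonspecific binding defined with 10 µM dynorphin A. Sigmoidal dose-response fit; at least three independent experiments in triplicate.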

Sequence of Kappa-type opioid receptor (P41145 whole entry): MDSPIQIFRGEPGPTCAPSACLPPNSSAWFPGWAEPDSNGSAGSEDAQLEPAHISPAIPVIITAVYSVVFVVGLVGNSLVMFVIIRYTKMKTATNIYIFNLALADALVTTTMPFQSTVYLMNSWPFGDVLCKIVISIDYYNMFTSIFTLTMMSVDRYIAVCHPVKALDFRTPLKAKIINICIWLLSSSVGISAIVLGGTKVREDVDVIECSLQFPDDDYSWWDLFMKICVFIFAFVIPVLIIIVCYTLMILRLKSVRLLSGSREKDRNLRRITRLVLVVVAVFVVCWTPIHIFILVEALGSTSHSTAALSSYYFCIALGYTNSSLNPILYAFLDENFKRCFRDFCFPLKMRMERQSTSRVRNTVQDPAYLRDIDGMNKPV

With `N=C(N)NCCC[C@@H](NC(=O)[C@@H](CCCNC(=N)N)NC(=O)[C@@H]1CCCN1C(=O)c1ccccc1)C(=O)N[C@@H](CCC(N)=O)C(=O)N[C@@H](CC1CCCCC1)C(=O)N[C@H]1CSCSC[C@@H](C(N)=O)NC1=O` the Ki was 15.8 nM.

`N=C(N)NCCC[C@@H](NC(=O)[C@@H](CCCNC(=N)N)NC(=O)[C@@H]1CCCN1C(=O)c1ccc([N+](=O)[O-])cc1)C(=O)N[C@@H](CCC(N)=O)C(=O)N[C@@H](CS)C(=O)N[C@@H](CC1CCCCC1)C(=O)N[C@H]1CSSC[C@@H](C(N)=O)NC1=O` showed a Ki of 2.2 nM.

`N=C(N)NCCC[C@@H](NC(=O)Cc1ccc(F)cc1)C(=O)N[C@H](CCCNC(=N)N)C(=O)N[C@@H](CCC(N)=O)C(=O)N[C@@H](CC1CCCCC1)C(=O)N[C@H]1CSSC[C@@H](C(N)=O)NC1=O` showed a Ki of 1.2 nM.

`CC[C@H](C)[C@@H]1NC(=O)[C@H](CCC(N)=O)NC(=O)[C@H](CCCNC(=N)N)NC(=O)[C@H](CCCNC(=N)N)NC(=O)[C@@H]2CSSC[C@H](NC1=O)C(=O)N[C@H](C(N)=O)CSSC[C@H](NC(=O)[C@@H](N)CC(N)=O)C(=O)N2` (HELM PEPTIDE1{N.C.C.R.R.Q.I.C.C.[am]}$PEPTIDE1,PEPTIDE1,2:R3-9:R3|PEPTIDE1,PEPTIDE1,3:R3-8:R3$$$V2.0) showed a Ki of 580 nM.

`N=C(N)NCCC[C@H](NC(=O)[C@@H]1CCC(=O)N1)C(=O)N[C@@H](CCCNC(=N)N)C(=O)N[C@@H](CCC(N)=O)C(=O)N[C@@H](CC1CCCCC1)C(=O)N[C@H]1CCCCN(CC(N)=O)C1=O` (HELM PEPTIDE1{[Glp].R.R.Q.[Cha].[NC(=O)CN1CCCC[C@H](N[*:1])C1=O]}$$$$V2.0) showed a Ki of 12900 nM.

Work on `N=C(N)NCCC[C@@H](NC(=O)[C@@H](CCCNC(=N)N)NC(=O)[C@@H]1CCCN1C(=O)c1ccccc1)C(=O)N[C@@H](CCC(N)=O)C(=O)N[C@@H](CC1CCCCC1)C(=O)N1CCSSC[C@@H](C(N)=O)NC(=O)C1` yielded a Ki of 199 nM.

In the case of `CC[C@H](C)[C@H](NC(=O)[C@H](CCCN=C(N)N)NC(=O)[C@H](CCCN=C(N)N)NC(=O)[C@H](CC(C)C)NC(=O)[C@H](Cc1ccccc1)NC(=O)CNC(=O)CNC(=O)[C@@H](N)Cc1ccc(O)cc1)C(=O)N[C@@H](CCCN=C(N)N)C(=O)N1CCC[C@H]1C(=O)N[C@@H](CCCCN)C(=O)N[C@@H](CC(C)C)C(=O)N[C@@H](CCCCN)C(N)=O`, the Ki is reported as 0.4 nM.

With `N=C(N)NCCC[C@@H](NC(=O)[C@@H](CCCNC(=N)N)NC(=O)[C@@H]1CCCN1C(=O)c1ccccc1)C(=O)N[C@@H](CC(N)=O)C(=O)N[C@@H](CC1CCCCC1)C(=O)N[C@H]1CSSC[C@@H](C(N)=O)NC1=O` the Ki was 0.61 nM.

With `N=C(N)NCCC[C@@H](NC(=O)[C@@H]1CCC(=O)N1)C(=O)N[C@H](CCCNC(=N)N)C(=O)N[C@@H](CCC(N)=O)C(=O)N[C@@H](CC1CCCCC1)C(=O)N[C@H]1CCSSC[C@@H](C(N)=O)NC1=O` the Ki was 783 nM.

In the case of `CC[C@H](C)[C@H](NC(=O)[C@H](CCC(N)=O)NC(=O)[C@H](CCCNC(=N)N)NC(=O)[C@H](CCCNC(=N)N)NC(=O)[C@@H]1CSSC[C@H](NC(=O)[C@@H](N)CC(N)=O)C(=O)N1)C(N)=O` (HELM PEPTIDE1{N.C.C.R.R.Q.I.[am]}$PEPTIDE1,PEPTIDE1,2:R3-3:R3$$$V2.0), the Ki is reported as 14700 nM.

`CC[C@H](C)[C@H](NC(=O)[C@H](C)NC(=O)[C@H](CCCNC(=N)N)NC(=O)[C@H](CCCNC(=N)N)NC(=O)[C@@H]1CSSC[C@H](NC(=O)[C@@H](N)CC(N)=O)C(=O)N1)C(=O)N[C@H]1CSSC[C@@H](C(N)=O)NC1=O` (HELM PEPTIDE1{N.C.C.R.R.A.I.C.C.[am]}$PEPTIDE1,PEPTIDE1,2:R3-3:R3|PEPTIDE1,PEPTIDE1,8:R3-9:R3$$$V2.0) showed a Ki of 133 nM.

In the case of `N=C(N)NCCC[C@@H](NC(=O)[C@@H](CCCNC(=N)N)NC(=O)[C@@H]1CCCN1C(=O)c1ccccc1)C(=O)N[C@@H](Cc1ccccc1)C(=O)N[C@@H](CC1CCCCC1)C(=O)N[C@H]1CSSC[C@@H](C(N)=O)NC1=O`, the Ki is reported as 0.59 nM.

For `N=C(N)NCCC[C@@H](NC(=O)[C@@H](CCCNC(=N)N)NC(=O)[C@@H]1CCCN1C(=O)c1ccccc1)C(=O)N[C@@H](CCC(N)=O)C(=O)N[C@@H](CC1CCCCC1)C(=O)N[C@H]1CC(=O)NC[C@@H](C(N)=O)NC1=O`, the Ki was 233 nM.

`CC[C@H](C)[C@@H]1NC(=O)[C@H](CCC(N)=O)NC(=O)[C@H](CCCNC(=N)N)NC(=O)[C@H](CCCNC(=N)N)NC(=O)[C@@H]2CSSC[C@@H](C(N)=O)NC(=O)[C@H](CSSC[C@H](NC(=O)[C@@H](N)CC(N)=O)C(=O)N2)NC1=O` (HELM PEPTIDE1{N.C.C.R.R.Q.I.C.C.[am]}$PEPTIDE1,PEPTIDE1,2:R3-8:R3|PEPTIDE1,PEPTIDE1,3:R3-9:R3$$$V2.0) gave a Ki of 1470 nM.

`N=C(N)NCCC[C@@H](NC(=O)[C@@H](CCCNC(=N)N)NC(=O)[C@@H]1CCCN1C(=O)c1ccccc1)C(=O)N[C@@H](CCC(N)=O)C(=O)N[C@@H](CC1CCCCC1)C(=O)N[C@H]1CSS[C@H]2C[C@@H](C(N)=O)N(C2)C1=O` gave a Ki of 208 nM.

`N=C(N)NCCC[C@@H](NC(=O)Cc1cccc(Cl)c1)C(=O)N[C@H](CCCNC(=N)N)C(=O)N[C@@H](CCC(N)=O)C(=O)N[C@@H](CC1CCCCC1)C(=O)N[C@H]1CSSC[C@@H](C(N)=O)NC1=O` showed a Ki of 2.1 nM.

In the case of `CN(C(=O)[C@H](CC1CCCCC1)NC(=O)[C@H](CCC(N)=O)NC(=O)[C@@H](CCCNC(=N)N)NC(=O)[C@@H](CCCNC(=N)N)NC(=O)[C@@H]1CCCN1C(=O)c1ccccc1)[C@H]1CSSC[C@@H](C(N)=O)NC1=O`, the Ki is reported as 15 nM.

With `C[C@H](NC(=O)[C@@H](CCCNC(=N)N)NC(=O)[C@@H](CCCNC(=N)N)NC(=O)[C@@H]1CCCN1C(=O)c1ccccc1)C(=O)N[C@@H](CC1CCCCC1)C(=O)N[C@H]1CSSC[C@@H](C(N)=O)NC1=O` the Ki was 0.29 nM.

In the case of `N=C(N)NCCC[C@@H](NC(=O)[C@@H](CCCNC(=N)N)NC(=O)[C@@H]1CCCN1C(=O)c1ccccc1)C(=O)N[C@@H](CCC(N)=O)C(=O)N[C@@H](CC1CCCCC1)C(=O)N[C@H]1CSSC[C@@H](C(=O)O)NC1=O`, the Ki is reported as 2140 nM.

In the case of `N=C(N)NCCC[C@@H](NC(=O)Cc1cccc(Br)c1)C(=O)N[C@H](CCCNC(=N)N)C(=O)N[C@@H](CCC(N)=O)C(=O)N[C@@H](CC1CCCCC1)C(=O)N[C@H]1CSSC[C@@H](C(N)=O)NC1=O`, the Ki is reported as 1.2 nM.

For `N=C(N)NCCC[C@@H](NC(=O)[C@@H](CCCNC(=N)N)NC(=O)[C@@H]1CCCN1C(=O)c1ccccc1)C(=O)N[C@@H](CO)C(=O)N[C@@H](CC1CCCCC1)C(=O)N[C@H]1CSSC[C@@H](C(N)=O)NC1=O`, the Ki was 0.42 nM.

`N=C(N)NCCC[C@@H](NC(=O)c1cccc(Cl)c1)C(=O)N[C@H](CCCNC(=N)N)C(=O)N[C@@H](CCC(N)=O)C(=O)N[C@@H](CC1CCCCC1)C(=O)N[C@H]1CSSC[C@@H](C(N)=O)NC1=O` showed a Ki of 6.7 nM.

`CC[C@H](C)[C@H](NC(=O)[C@H](CCC(N)=O)NC(=O)[C@H](CCCCN)NC(=O)[C@H](CCCNC(=N)N)NC(=O)[C@@H]1CSSC[C@H](NC(=O)[C@@H](N)CC(N)=O)C(=O)N1)C(=O)N[C@H]1CSSC[C@@H](C(N)=O)NC1=O` (HELM PEPTIDE1{N.C.C.R.K.Q.I.C.C.[am]}$PEPTIDE1,PEPTIDE1,2:R3-3:R3|PEPTIDE1,PEPTIDE1,8:R3-9:R3$$$V2.0) gave a Ki of 208 nM.

For `N=C(N)NCCC[C@H](NC(=O)[C@H](CCCNC(=N)N)NC(=O)[C@@H]1CSSC[C@H](NC(=O)[C@@H](N)CC(N)=O)C(=O)N1)C(=O)N[C@@H](CCC(N)=O)C(=O)N[C@@H](Cc1ccccc1)C(=O)N[C@H]1CSSC[C@@H](C(N)=O)NC1=O` (HELM PEPTIDE1{N.C.C.R.R.Q.F.C.C.[am]}$PEPTIDE1,PEPTIDE1,2:R3-3:R3|PEPTIDE1,PEPTIDE1,8:R3-9:R3$$$V2.0), the Ki was 28 nM.

For `CC(C)C[C@H](NC(=O)[C@@H](CCCNC(=N)N)NC(=O)[C@@H](CCCNC(=N)N)NC(=O)[C@@H]1CCCN1C(=O)c1ccccc1)C(=O)N[C@@H](CC1CCCCC1)C(=O)N[C@H]1CSSC[C@@H](C(N)=O)NC1=O`, the Ki was 1.4 nM.

Work on `N=C(N)NCCC[C@@H](NC(=O)[C@@H](CCCNC(=N)N)NC(=O)[C@@H]1CCCN1C(=O)c1ccccc1)C(=O)N[C@@H](CCC(N)=O)C(=O)N[C@@H](CC1CCCCC1)C(N)=O` yielded a Ki of 22500 nM.

Compound `CC(C)[C@H](NC(=O)[C@H](CCC(N)=O)NC(=O)[C@H](CCCNC(=N)N)NC(=O)[C@H](CCCNC(=N)N)NC(=O)[C@@H]1CSSC[C@H](NC(=O)[C@@H](N)CC(N)=O)C(=O)N1)C(=O)N[C@H]1CSSC[C@@H](C(N)=O)NC1=O` (HELM PEPTIDE1{N.C.C.R.R.Q.V.C.C.[am]}$PEPTIDE1,PEPTIDE1,2:R3-3:R3|PEPTIDE1,PEPTIDE1,8:R3-9:R3$$$V2.0) has a Ki of 664 nM.

In the case of `CC[C@H](C)[C@H](NC(=O)[C@H](CCC(N)=O)NC(=O)[C@H](CCCNC(=N)N)NC(=O)[C@H](CCCNC(N)=O)NC(=O)[C@@H]1CSSC[C@H](NC(=O)[C@@H](N)CC(N)=O)C(=O)N1)C(=O)N[C@H]1CSSC[C@@H](C(N)=O)NC1=O` (HELM PEPTIDE1{N.C.C.[Cit].R.Q.I.C.C.[am]}$PEPTIDE1,PEPTIDE1,2:R3-3:R3|PEPTIDE1,PEPTIDE1,8:R3-9:R3$$$V2.0), the Ki is reported as 218 nM.

`N=C(N)NCCC[C@@H](NC(=O)[C@@H](CCCNC(=N)N)NC(=O)[C@@H]1CCCN1C(=O)c1ccccc1)C(=O)N[C@@H](CCC(=O)O)C(=O)N[C@@H](CC1CCCCC1)C(=O)N[C@H]1CSSC[C@@H](C(N)=O)NC1=O` showed a Ki of 19.4 nM.

`CC[C@H](C)[C@H](NC(=O)[C@H](CCC(N)=O)NC(=O)[C@H](CCCNC(=N)N)NC(=O)[C@H](C)NC(=O)[C@@H]1CSSC[C@H](NC(=O)[C@@H](N)CC(N)=O)C(=O)N1)C(=O)N[C@H]1CSSC[C@@H](C(N)=O)NC1=O` (HELM PEPTIDE1{N.C.C.A.R.Q.I.C.C.[am]}$PEPTIDE1,PEPTIDE1,2:R3-3:R3|PEPTIDE1,PEPTIDE1,8:R3-9:R3$$$V2.0) showed a Ki of 170 nM.

Compound `CC[C@H](C)[C@H](NC(=O)[C@H](CCC(N)=O)NC(=O)[C@H](CCCNC(N)=O)NC(=O)[C@H](CCCNC(=N)N)NC(=O)[C@@H]1CSSC[C@H](NC(=O)[C@@H](N)CC(N)=O)C(=O)N1)C(=O)NC1CSSC[C@@H](C(N)=O)NC1=O` (single isomer, unassigned) has a Ki of 387 nM.

`N=C(N)NCCC[C@@H](NC(=O)[C@@H](CCCNC(=N)N)NC(=O)[C@@H]1CCCN1C(=O)c1ccccc1)C(=O)N[C@@H](CC1CCCCC1)C(=O)N[C@H]1CSSCC(C(N)=O)NC1=O` (single isomer, unassigned) was tested, and the Ki was 60 nM.
